Source: article PMC3855065 (MedChemComm, 2013)
Substitutions are numbered along the chain they refer to.

What was measured:
C. hominis DHFR = target: T1, C. hominis DHFR (Cryptosporidium parvum, UniProt Q27552); experiment: Mode of inhibition: steady-state substrate profile for H2folate and NADPH; type: biochemical
T1 sequence (Q27552 1-521): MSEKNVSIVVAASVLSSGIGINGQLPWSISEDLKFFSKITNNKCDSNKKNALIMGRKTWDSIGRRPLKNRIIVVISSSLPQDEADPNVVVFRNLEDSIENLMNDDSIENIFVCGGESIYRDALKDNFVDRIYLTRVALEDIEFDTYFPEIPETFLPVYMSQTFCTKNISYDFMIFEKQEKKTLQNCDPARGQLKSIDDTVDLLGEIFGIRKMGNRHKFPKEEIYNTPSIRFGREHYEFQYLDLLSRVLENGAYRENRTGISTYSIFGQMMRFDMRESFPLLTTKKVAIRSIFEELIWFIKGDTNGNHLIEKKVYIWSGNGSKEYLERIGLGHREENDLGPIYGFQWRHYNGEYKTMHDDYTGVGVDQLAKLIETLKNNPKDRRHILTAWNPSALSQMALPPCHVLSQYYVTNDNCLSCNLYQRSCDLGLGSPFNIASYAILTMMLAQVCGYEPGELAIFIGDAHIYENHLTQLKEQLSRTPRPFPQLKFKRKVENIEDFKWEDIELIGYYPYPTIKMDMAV
In short: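 Steady-state DHFR activity followed by absorbance at 340 nm. The enzyme was bifunctional TS–DHFR expressed in E. coli BL21 and purified. The test compound, from a DMSO stock, was preincubated with enzyme and substrates for 30 min before the reaction was started. Rates were normalised to an equal-volume DMSO blank. H2folate or NADPH concentration was varied, and mode was assigned from rate profiles and Lineweaver–Burk plots by Michaelis–Menten treatment.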

[1] = target: T2, C. hominis Beta Face DHFR (Cryptosporidium parvum, UniProt Q27552, F207A/I196A/L203A/S195A/T199A/V200A); experiment: Steady-state DHFR inhibition assay against Beta Face mutant enzyme; type: biochemical; details: IC50 C. hominis Beta Face DHFR, Beta Face mutant enzyme, steady-state
T2 sequence (Q27552 1-521 S195A/I196A/T199A/V200A/L203A/F207A): T1 sequence (Q27552 1-521) with S195A, I196A, T199A, V200A, L203A, F207A

[2] = system: C. hominis Beta Face DHFR; experiment: as above; type: biochemical, Cryptosporidium hominis; details: Beta Face vs WT ChDHFR
Human DHFR = target: T3, Human DHFR (Homo sapiens, UniProt P00374); experiment: Steady-state DHFR inhibition assay against the human enzyme; type: biochemical; details: up to 1 mM mimetic
T3 sequence (P00374 1-187): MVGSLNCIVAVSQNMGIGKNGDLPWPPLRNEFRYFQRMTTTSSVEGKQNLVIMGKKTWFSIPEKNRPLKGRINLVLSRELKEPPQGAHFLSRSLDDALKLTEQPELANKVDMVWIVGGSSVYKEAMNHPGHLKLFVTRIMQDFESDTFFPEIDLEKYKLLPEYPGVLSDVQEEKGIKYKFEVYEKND
In short: (§1)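 Each reaction (DHFR or TS) was measured spectroscopically at 340 nm under steady-state conditions. The test compound came from a DMSO stock and was incubated with enzyme and substrates for 30 min before initiation. Activity was normalised to an equal-volume DMSO control. All targets were run at identical enzyme and ligand concentrations. Values are mean ± standard deviation.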

C. hominis TS = target: T4, C. hominis TS (Cryptosporidium parvum, UniProt Q27552); experiment: Steady-state TS inhibition assay; type: biochemical; details: read-out: IC50 C. hominis TS
T4 sequence (Q27552 1-521): T1 sequence (Q27552 1-521)
In short: as §1

Structure (SMILES)	Mode of inhibition (C. hominis DHFR; data not shown)	IC50 [1] [µM]	Potency against Beta Face relative to WT [2]	Inhibition of human DHFR (Human DHFR)	IC50 (C. hominis TS) [µM]	Vmax, NADPH substrate profile (C. hominis DHFR; in the presence of 250 µM compound (1.33 ± 0.02 in the absence)) [µmol/min]	Vmax, H2folate substrate profile (C. hominis DHFR; in the presence of 250 µM compound (1.46 ± 0.03 in the absence)) [µmol/min]	Mode of inhibition for H2folate (C. hominis DHFR; steady-state substrate profile)	Mode of inhibition for NADPH (C. hominis DHFR; steady-state substrate profile)
Cc1ccc(CN(C(=O)Nc2ccc(CCC(=O)O)cc2Cc2ccccc2)C(=O)c2ccc(CCC(=O)O)c(CC(C)C)c2)cc1 [mimetic 1]	noncompetitive mode of inhibition	–	–	–	–	–	–	–	–
CC(C)CN(C(=O)Nc1ccc(CCC(=O)O)cc1Cc1ccccc1)C(=O)c1ccc(OCC(=O)O)c(Cc2ccccc2)c1 [mimetic 2]	–	~20	at least 10 fold	no inhibition	570 ± 60	0.41 ± 0.01	0.48 ± 0.06	noncompetitive (mixed) inhibitor	noncompetitive inhibitor
